Data published in ChEMBL document CHEMBL3352339, “Implications of N-capped urea/thiourea and C-capped 3-(1-piperazinyl)-1,2-benzisothiazole with bridging Gly-Val/Phe-Gly-Val-Pro as therapeutic targets” (Eur J Med Chem, 2014).
pIC50: −log10 of the molar value. In brackets after ≈: the same amount, converted by molar mass. Starred links: 1 amine or outer side, 2 acyl side, 3 side chain; linkers in the order of their positions; H or OH if unused. Residues, ends and D or L forms follow the SMILES beside them. *: point of attachment. Thiocarbamoyl(N-2-FPh) = Fc1ccccc1NC(=S)*; X1 = c1ccc2c(N3CCN(*)CC3)nsc2c1; NH(4-F-phenyl) = Fc1ccc(N*)cc1; X2 = Fc1ccc(NC(=S)*)cc1; Boc = CC(C)(C)OC(=O)*; CO = O=C([*:1])[*:2]

What was measured:
[1] = system: Klebsiella pneumoniae; assay: Antibacterial activity against Klebsiella pneumoniae at 50 ug/mL incubated for 24 hrs by agar well diffusion method; assay type: functional; settings: read-out: IZ
How it was run: (§1)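 Agar well diffusion against the bacterial isolate, with streptomycin as the reference drug. Read-out is the average diameter (mm) of the growth-inhibition zone around the well.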

[2] = molecular target: Urease (Canavalia ensiformis, UniProt P07374); assay: Inhibition of jack bean urease assessed as reduction in ammonia production incubated at 30 degC for 15 mins by indophenol method
How it was run: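 Inhibition of jack bean urease, with thiourea as the reference standard. IC50 values are the average of triplicate runs.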

[3] = system: Fusarium verticillioides; assay: Antifungal activity against Fusarium moniliforme at 50 ug/mL incubated for 3 days by agar well diffusion method; assay type: functional; settings: 72 h, read-out: IZ
How it was run: (§2)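 Fungal growth inhibition measured by agar well diffusion, with bavistin as the reference. Records the mean inhibition-zone diameter (mm) around each well.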

[4] = system: Fusarium oxysporum; assay: Antifungal activity against Fusarium oxysporum at 50 ug/mL incubated for 3 days by agar well diffusion method; assay type: functional; settings: 72 h, read-out: IZ; how it was run: as §2
[5] = system: Staphylococcus; assay: Antibacterial activity against Coagulase positive Staphylococcus at 50 ug/mL incubated for 24 hrs by agar well diffusion method; assay type: functional; settings: read-out: IZ; how it was run: as §1
[6] = Inhibition of sheep stomach parietal cells gastric H+/K+-ATPase activity assessed as reduction in inorganic phosphorus production by Fiske Subbarow's method; assay type: tissue-based, Ovis aries; settings: for pIC50: read-out: IC50
How it was run: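 Inhibition of purified H+/K+-ATPase, with omeprazole as the reference. IC50 is the mean of triplicate runs.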

[7] = system: Escherichia coli; assay: Antibacterial activity against Escherichia coli at 50 ug/mL incubated for 24 hrs by agar well diffusion method; assay type: functional; settings: read-out: IZ; how it was run: as §1
[8] = system: Aspergillus flavus; assay: Antifungal activity against Aspergillus flavus at 50 ug/mL incubated for 3 days by agar well diffusion method; assay type: functional; settings: 72 h, read-out: IZ; how it was run: as §2
[9] = Antiglycation activity using bovine serum albumin incubated at 37 degC for 7 days by spectrofluorimetry; assay type: physicochemical
How it was run: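 Glycation of bovine serum albumin, with rutin as the reference standard. IC50 values are averages of triplicate runs.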

[10] = system: Aspergillus niger; assay: Antifungal activity against Aspergillus niger at 50 ug/mL incubated for 3 days by agar well diffusion method; assay type: functional; settings: 72 h, read-out: IZ; how it was run: as §2
[11] = system: Xanthomonas oryzae; assay: Antibacterial activity against Xanthomonas oryzae at 50 ug/mL incubated for 24 hrs by agar well diffusion method; assay type: functional; settings: read-out: IZ
[12] = system: Escherichia coli; assay: Antibacterial activity against Escherichia coli incubated for 24 hrs by agar microdilution method; assay type: functional
[13] = system: Klebsiella pneumoniae; assay: Antibacterial activity against Klebsiella pneumoniae incubated for 24 hrs by agar microdilution method; assay type: functional
[14] = system: Fusarium oxysporum; assay: Antifungal activity against Fusarium oxysporum incubated for 48 to 72 hrs by agar microdilution method; assay type: functional
How it was run: (§3)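 MIC by microdilution against the fungal strain, limited to compounds showing significant zones in the diffusion assay. Bavistin was used as the reference.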

[15] = system: Aspergillus niger; assay: Antifungal activity against Aspergillus niger incubated for 48 to 72 hrs by agar microdilution method; assay type: functional; how it was run: as §3
[16] = system: Xanthomonas oryzae; assay: Antibacterial activity against Xanthomonas oryzae incubated for 24 hrs by agar microdilution method; assay type: functional
[17] = system: Staphylococcus; assay: Antibacterial activity against Coagulase positive Staphylococcus incubated for 24 hrs by agar microdilution method; assay type: functional
[18] = system: Fusarium verticillioides; assay: Antifungal activity against Fusarium moniliforme incubated for 48 to 72 hrs by agar microdilution method; assay type: functional; how it was run: as §3
[19] = system: Aspergillus flavus; assay: Antifungal activity against Aspergillus flavus incubated for 48 to 72 hrs by agar microdilution method; assay type: functional; how it was run: as §3

Sequence of Urease (P07374 whole entry): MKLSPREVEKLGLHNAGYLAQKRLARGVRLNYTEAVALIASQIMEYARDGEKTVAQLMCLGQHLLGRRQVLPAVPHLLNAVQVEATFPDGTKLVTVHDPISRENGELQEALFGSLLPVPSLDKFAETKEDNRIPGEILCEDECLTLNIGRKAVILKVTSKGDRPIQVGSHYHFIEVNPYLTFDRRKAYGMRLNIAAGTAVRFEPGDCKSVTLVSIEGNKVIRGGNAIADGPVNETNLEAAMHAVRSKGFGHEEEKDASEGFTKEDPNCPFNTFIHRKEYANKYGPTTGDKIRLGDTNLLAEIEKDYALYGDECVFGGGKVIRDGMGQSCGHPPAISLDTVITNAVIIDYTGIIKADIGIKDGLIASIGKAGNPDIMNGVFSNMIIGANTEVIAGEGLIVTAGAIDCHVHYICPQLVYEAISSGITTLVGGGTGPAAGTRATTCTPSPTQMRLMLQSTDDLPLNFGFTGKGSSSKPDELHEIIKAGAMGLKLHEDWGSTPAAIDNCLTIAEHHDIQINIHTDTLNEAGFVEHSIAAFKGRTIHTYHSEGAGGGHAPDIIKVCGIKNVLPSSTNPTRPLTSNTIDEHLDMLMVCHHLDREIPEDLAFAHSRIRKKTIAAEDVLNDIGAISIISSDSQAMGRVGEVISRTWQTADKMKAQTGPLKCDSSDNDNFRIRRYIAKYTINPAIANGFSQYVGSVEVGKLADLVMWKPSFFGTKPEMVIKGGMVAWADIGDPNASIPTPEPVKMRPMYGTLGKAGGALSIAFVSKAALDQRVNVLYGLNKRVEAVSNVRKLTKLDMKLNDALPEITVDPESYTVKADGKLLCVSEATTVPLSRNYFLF

CC(C)[C@H](NC(=O)CNC(=O)OC(C)(C)C)C(=O)NCC(=O)N[C@H](C(=O)N1CCC[C@H]1C(=O)N1CCN(c2nsc3ccccc23)CC1)C(C)C (Boc-GVGVP-X1)
zone of inhibition at 50 µg/mL [1]: 40.3 mm | pIC50 [2]: 3.53 | zone of inhibition at 50 µg/mL [3]: 5 mm | zone of inhibition at 50 µg/mL [4]: 6 mm | zone of inhibition at 50 µg/mL [5]: 5 mm | IC50 [6]: Not Active | zone of inhibition at 50 µg/mL [7]: 6 mm | zone of inhibition at 50 µg/mL [8]: 4 mm | pIC50 [9]: 3.60 | zone of inhibition at 50 µg/mL [10]: 5 mm | zone of inhibition at 50 µg/mL [11]: 4 mm

CC(C)[C@H](NC(=O)CNC(=O)[C@H](Cc1ccccc1)NC(=O)CNC(=S)Nc1ccc(F)cc1)C(=O)N1CCC[C@H]1C(=O)N1CCN(c2nsc3ccccc23)CC1 (X2-GFGVP-X1)
pIC50 [2]: 4.48 | zone of inhibition at 50 µg/mL [3]: 36 mm | zone of inhibition at 50 µg/mL [4]: 35 mm | MIC [12]: 9 µg/mL (≈ 10.8 µM) | zone of inhibition at 50 µg/mL [5]: 35 mm | pIC50 [6]: 4.14 | MIC [13]: 8.5 µg/mL (≈ 10.2 µM) | MIC [14]: 11 µg/mL (≈ 13.3 µM) | MIC [15]: 9.75 µg/mL (≈ 11.7 µM) | MIC [16]: 7.5 µg | zone of inhibition at 50 µg/mL [7]: 35 mm | MIC [17]: 9 µg/mL (≈ 10.8 µM) | zone of inhibition at 50 µg/mL [8]: 36 mm | pIC50 [9]: 4.38 | MIC [18]: 9.75 µg/mL (≈ 11.7 µM) | zone of inhibition at 50 µg/mL [10]: 35 mm | zone of inhibition at 50 µg/mL [11]: 34 mm | MIC [19]: 10.2 µg/mL (≈ 12.3 µM)

CC(C)[C@H](NC(=O)CNC(=S)Nc1ccc(F)cc1)C(=O)NCC(=O)N[C@H](C(=O)N1CCC[C@H]1C(=O)N1CCN(c2nsc3ccccc23)CC1)C(C)C (X2-GVGVP-X1)
pIC50 [2]: 4.46 | zone of inhibition at 50 µg/mL [3]: 35 mm | zone of inhibition at 50 µg/mL [4]: 35 mm | MIC [12]: 10.2 µg/mL (≈ 13.1 µM) | zone of inhibition at 50 µg/mL [5]: 31 mm | pIC50 [6]: 4.12 | MIC [13]: 10 µg/mL (≈ 12.8 µM) | MIC [14]: 13.2 µg/mL (≈ 16.9 µM) | MIC [15]: 10.5 µg/mL (≈ 13.4 µM) | MIC [16]: 9.5 µg | zone of inhibition at 50 µg/mL [7]: 32 mm | MIC [17]: 10.8 µg/mL (≈ 13.7 µM) | zone of inhibition at 50 µg/mL [8]: 34 mm | pIC50 [9]: 4.47 | MIC [18]: 11 µg/mL (≈ 14.1 µM) | zone of inhibition at 50 µg/mL [10]: 35 mm | zone of inhibition at 50 µg/mL [11]: 29 mm | MIC [19]: 12.8 µg/mL (≈ 16.3 µM)

CC(C)[C@H](NC(=O)CNC(=O)[C@H](Cc1ccccc1)NC(=O)CNC(=O)Nc1ccc(F)cc1)C(=O)N1CCC[C@H]1C(=O)N1CCN(c2nsc3ccccc23)CC1 ({NH(4-F-phenyl)-CO}-GFGVP-X1)
pIC50 [2]: 4.46 | zone of inhibition at 50 µg/mL [3]: 31 mm | zone of inhibition at 50 µg/mL [4]: 32 mm | MIC [12]: 11 µg/mL (≈ 13.5 µM) | zone of inhibition at 50 µg/mL [5]: 32 mm | pIC50 [6]: 4.10 | MIC [13]: 9.25 µg/mL (≈ 11.4 µM) | MIC [14]: 12.2 µg/mL (≈ 15 µM) | MIC [15]: 10.5 µg/mL (≈ 12.9 µM) | MIC [16]: 8.75 µg | zone of inhibition at 50 µg/mL [7]: 33 mm | MIC [17]: 11.2 µg/mL (≈ 13.8 µM) | zone of inhibition at 50 µg/mL [8]: 31 mm | pIC50 [9]: 4.36 | MIC [18]: 11 µg/mL (≈ 13.5 µM) | zone of inhibition at 50 µg/mL [10]: 30 mm | zone of inhibition at 50 µg/mL [11]: 31 mm | MIC [19]: 11 µg/mL (≈ 13.5 µM)

CC(C)[C@H](NC(=O)CNC(=O)Nc1ccc(F)cc1)C(=O)NCC(=O)N[C@H](C(=O)N1CCC[C@H]1C(=O)N1CCN(c2nsc3ccccc23)CC1)C(C)C ({NH(4-F-phenyl)-CO}-GVGVP-X1)
pIC50 [2]: 4.41 | zone of inhibition at 50 µg/mL [3]: 34 mm | zone of inhibition at 50 µg/mL [4]: 30 mm | MIC [12]: 12.8 µg/mL (≈ 16.6 µM) | zone of inhibition at 50 µg/mL [5]: 29 mm | pIC50 [6]: 4.11 | MIC [13]: 11.2 µg/mL (≈ 14.7 µM) | MIC [14]: 14.5 µg/mL (≈ 18.9 µM) | MIC [15]: 11.8 µg/mL (≈ 15.3 µM) | MIC [16]: 10.5 µg | zone of inhibition at 50 µg/mL [7]: 30 mm | MIC [17]: 13.2 µg/mL (≈ 17.3 µM) | zone of inhibition at 50 µg/mL [8]: 32 mm | pIC50 [9]: 4.40 | MIC [18]: 13.5 µg/mL (≈ 17.6 µM) | zone of inhibition at 50 µg/mL [10]: 33 mm | zone of inhibition at 50 µg/mL [11]: 27 mm | MIC [19]: 14.5 µg/mL (≈ 18.9 µM)

CC(C)[C@H](NC(=O)CNC(=O)[C@H](Cc1ccccc1)NC(=O)CNC(=S)Nc1ccccc1F)C(=O)N1CCC[C@H]1C(=O)N1CCN(c2nsc3ccccc23)CC1 ({Thiocarbamoyl(N-2-FPh)}-GFGVP-X1)
pIC50 [2]: 4.42 | zone of inhibition at 50 µg/mL [3]: 28 mm | zone of inhibition at 50 µg/mL [4]: 31 mm | MIC [12]: 11 µg/mL (≈ 13.3 µM) | zone of inhibition at 50 µg/mL [5]: 31 mm | pIC50 [6]: 3.99 | MIC [13]: 10.8 µg/mL (≈ 13 µM) | MIC [14]: 13 µg/mL (≈ 15.7 µM) | MIC [15]: 12.8 µg/mL (≈ 15.4 µM) | MIC [16]: 11 µg | zone of inhibition at 50 µg/mL [7]: 32 mm | MIC [17]: 11.2 µg/mL (≈ 13.6 µM) | zone of inhibition at 50 µg/mL [8]: 30 mm | pIC50 [9]: 4.32 | MIC [18]: 9.25 µg/mL (≈ 11.1 µM) | zone of inhibition at 50 µg/mL [10]: 31 mm | zone of inhibition at 50 µg/mL [11]: 31 mm | MIC [19]: 13 µg/mL (≈ 15.7 µM)
